PMC11451551 (Science Advances, 2024)

Experiments:
[1] = tested on: digitonin-permeabilized Molt-4 cells; assay: Permeabilized cell JC-1 assay; assay type: cell-based, human
Method in brief: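 Molt-4 cells were washed into DTEB buffer (trehalose, KCl, EDTA/EGTA, 0.1% BSA, succinate, 10 mM Hepes-KOH pH 7.5) containing 2 μM JC-1, 0.01% digitonin, 10 mM β-mercaptoethanol and oligomycin (20 μg/ml). After 10 min at room temperature they were diluted with an equal volume of buffer and test compound was added. DMSO was the negative control; FCCP 10 μM final defined 100% depolarization. Fluorescence at 590 nm was read every 10 min, 37°C, 1–3 h. EC50 from % depolarization.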

[2] = tested on: Molt-4 cells; assay: Cell viability assay; assay type: cell-based, human
Method in brief: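 Molt-4 or RS4;11 leukaemia cells were plated at 50,000 per well in medium with 10% human serum. They were exposed 48 h to a threefold dilution series of test compound, 5 to 0.020 μM, each concentration in duplicate on at least three occasions. Viable cells were read by CellTiter-Glo luminescence, and EC50 was taken from a sigmoidal fit.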

[3] = tested on: circulating platelets in SCID/bg mice; assay: Assessment of platelet levels in mice; assay type: in vivo, mouse; conditions: single dose: 9 0.1 mg/kg iv, 10 0.6 mg/kg iv, navitoclax 50 mg/kg oral
Method in brief: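 Female SCID/bg mice were randomised (15 per group) and given one dose of vehicle or test compound, intravenously or by oral gavage. At 6, 72 and 168 h, five mice per group were bled from the retro-orbital plexus under sevoflurane into heparinised vials and then euthanised without recovery. Platelets were counted on an automated haematology analyser; results are group means with SEM.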

[4] = tested on: anesthetized beagle dogs; assay: in vivo; assay type: in vivo, dog; conditions: for effect on cardiovascular parameters / effect on platelets: iv bolus
[5] = tested on: H1650 tumors; assay: H1650 xenograft efficacy in SCID/bg mice; assay type: in vivo, mouse
Method in brief: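 H1650 or PC-9 NSCLC cells (RPMI 1640, 10% heat-inactivated FBS, ≤5 passages, mycoplasma-free) were injected subcutaneously at 5×10^6 cells into the right flank of 8-week-old female SCID/bg mice (~22 g). Docetaxel was given 7.5 mg/kg iv QDx1 and conjugates intraperitoneally. In the single-dose study (H1650 only), tumours were ~200 mm³ and treatment began on day 9, QDx1. In the other study, treatment began on day 10, Q7D×2. Volumes are means of eight tumours.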

[6] = in vivo; assay type: in vivo, dog; conditions: male, beagle, dog, in vivo, 0.3 mg/kg

| Structure (SMILES) | Permeabilized Molt-4 EC50 [1] | effect on platelets at 6 hours [3] | effect on platelets [4] | effect on cardiovascular parameters [4] | other results |
| --- | --- | --- | --- | --- | --- |
| Cc1c(-c2ccc(N3CCc4cccc(C(=O)Nc5nc6ccccc6s5)c4C3)nc2C(=O)O)cnn1CC12CC3(C)CC(C)(C1)CC(OCCNCCS(=O)(=O)O)(C3)C2 [compound 10] | subnanomolar | no significant reduction of platelet number | no decrease in platelets | only minimal to moderate effects on cardiovascular parameters | loss of Molt-4 activity relative to 9 [2]: over 30 fold |
| CC(=O)O[C@@]12CO[C@@H]1C[C@H](O)[C@@]1(C)C(=O)[C@H](O)C3=C(C)[C@@H](OC(=O)[C@H](O)[C@@H](NC(=O)OC(C)(C)C)c4ccccc4)C[C@@](O)([C@@H](OC(=O)c4ccccc4)[C@H]21)C3(C)C [docetaxel] | – | – | – | – | tumor growth inhibition (TGI) ([5]; 7.5 mg/kg iv QDx1, alone (single-dose ADC study)): 81%; time by which all tumors were relapsed ([5]; single agent): ≤ 46 days |
| Cc1c(-c2ccc(N3CCc4cccc(C(=O)Nc5nc6ccccc6s5)c4C3)nc2C(=O)O)cnn1CC12CC3(C)CC(C)(C1)CC(OCCNCC[C@H](O)CO)(C3)C2 [compound 11] | – | – | – | – | effect on cardiovascular function ([4]; 0.3 mg/kg per minute): cardiovascular collapse in both animals; effect on cardiovascular function ([4]; 0.01 and 0.1 mg/kg per minute): no impact on blood pressure or other indices of cardiovascular function; plasma concentration without impact on cardiovascular function ([4]; infusion 0.01 and 0.1 mg/kg per minute): ≤ 0.447 µg/mL; estimated cardiovascular TI (dog tolerated plasma level vs free 11 in monkeys) ([4]; male, beagle, dog, in vivo): > 65 fold; Cmax [6]: 1.02 µg/mL |

Further lines, with some results ahead:

| Permeabilized Molt-4 EC50 [1] | effect on platelets at 6 hours [3] | effect on platelets [4] | Structure (SMILES) | effect on cardiovascular parameters [4] | other results |
| --- | --- | --- | --- | --- | --- |
| subnanomolar | severe thrombocytopenia | expected thrombocytopenia | CNCCOC12CC3(C)CC(C)(CC(Cn4ncc(-c5ccc(N6CCc7cccc(C(=O)Nc8nc9ccccc9s8)c7C6)nc5C(=O)O)c4C)(C3)C1)C2 [compound 9] | marked changes in cardiovascular parameters | EC50 ([2]; read-out: Molt-4 cell EC50, 10% human serum, 48 h): 8 nM |
| – | severe thrombocytopenia | – | CC1(C)CCC(c2ccc(Cl)cc2)=C(CN2CCN(c3ccc(C(=O)NS(=O)(=O)c4ccc(N[C@H](CCN5CCOCC5)CSc5ccccc5)c(S(=O)(=O)C(F)(F)F)c4)cc3)CC2)C1 [navitoclax, reference compound] | – | – |
